≈ marks a conversion by molar mass, not a printed value.
Columns and labels:
Type in all cases: functional
Streptococcus pyogenes [1] = experiment: Antimicrobial activity against drug-susceptible Streptococcus pyogenes 1 after 20 hrs by agar dilution method; conditions: Streptococcus pyogenes, 20 h; read-out: MIC
In short: (§1)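 Streptococci, H. influenzae and M. catarrhalis were precultured on blood agar plates. Suspensions of about 10⁶ CFU/ml were inoculated onto sensitivity disk agar supplemented with 5% horse blood and incubated at 37 °C for 20 h. MIC was read as the lowest drug concentration with no visible growth.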

Moraxella catarrhalis [2] = experiment: Antimicrobial activity against drug-susceptible Moraxella catarrhalis 2 after 20 hrs by agar dilution method; conditions: Moraxella catarrhalis, 20 h; read-out: MIC; in short: as §1
Streptococcus pneumoniae [3] = experiment: Antimicrobial activity against Streptococcus pneumoniae 6 constitutively expressing ermB after 20 hrs by agar dilution method; conditions: Streptococcus pneumoniae, 20 h; read-out: MIC; in short: as §1
Haemophilus influenzae [4] = experiment: Antimicrobial activity against drug-susceptible Haemophilus influenzae 1 after 20 hrs by agar dilution method; conditions: Haemophilus influenzae, 20 h; read-out: MIC; in short: as §1
Streptococcus pneumoniae [5] = experiment: Antimicrobial activity against Streptococcus pneumoniae 5 constitutively expressing ermB/mefA after 20 hrs by agar dilution method; conditions: Streptococcus pneumoniae, 20 h; read-out: MIC; in short: as §1
Staphylococcus aureus [6] = experiment: Antimicrobial activity against Staphylococcus aureus 4 constitutively expressing ermA after 20 hrs by agar dilution method
In short: (§2)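 Agar dilution MIC. S. aureus seed culture was grown in sensitivity test broth. Cell suspension (about 10⁶ CFU/ml) was inoculated onto sensitivity disk agar with 5% horse blood and incubated at 37 °C for 20 h. MIC was the lowest drug concentration that prevented visible growth.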

Streptococcus pneumoniae [7] = experiment: Antimicrobial activity against Streptococcus pneumoniae 8 expressing inducible ermB after 20 hrs by agar dilution method; conditions: Streptococcus pneumoniae, 20 h; read-out: MIC; in short: as §1
Staphylococcus aureus [8] = experiment: Antimicrobial activity against drug-susceptible Staphylococcus aureus 209P JC-1 after 20 hrs by agar dilution method; conditions: Staphylococcus aureus, 209P, 20 h; read-out: MIC; in short: as §2
Streptococcus pneumoniae [9] = experiment: Antimicrobial activity against Streptococcus pneumoniae 4 constitutively expressing ermB after 20 hrs by agar dilution method; conditions: Streptococcus pneumoniae, 20 h; read-out: MIC; in short: as §1
Streptococcus pneumoniae [10] = experiment: Antimicrobial activity against Streptococcus pneumoniae 10 expressing mefA after 20 hrs by agar dilution method; conditions: Streptococcus pneumoniae, 20 h; read-out: MIC; in short: as §1
Streptococcus pneumoniae [11] = experiment: Antimicrobial activity against Streptococcus pneumoniae 7 expressing inducible ermB after 20 hrs by agar dilution method; conditions: Streptococcus pneumoniae, 20 h; read-out: MIC; in short: as §1
Staphylococcus aureus [12] = experiment: Antimicrobial activity against drug-susceptible Staphylococcus aureus 2 after 20 hrs by agar dilution method; conditions: Staphylococcus aureus, 20 h; read-out: MIC; in short: as §2
Streptococcus pneumoniae [13] = experiment: Antimicrobial activity against drug-susceptible Streptococcus pneumoniae 2 after 20 hrs by agar dilution method; conditions: Streptococcus pneumoniae, 20 h; read-out: MIC; in short: as §1
Moraxella catarrhalis [14] = experiment: Antimicrobial activity against drug-susceptible Moraxella catarrhalis 1 after 20 hrs by agar dilution method; conditions: Moraxella catarrhalis, 20 h; read-out: MIC; in short: as §1
Streptococcus pyogenes [15] = experiment: Antimicrobial activity against Streptococcus pyogenes 2 constitutively expressing ermB after 20 hrs by agar dilution method; in short: as §1
Streptococcus pneumoniae [16] = experiment: Antimicrobial activity against drug-susceptible Streptococcus pneumoniae DP1 Type1 after 20 hrs by agar dilution method; conditions: Streptococcus pneumoniae, 20 h; read-out: MIC; in short: as §1
Staphylococcus aureus [17] = experiment: Antimicrobial activity against Staphylococcus aureus 5 expressing inducible ermB after 20 hrs by agar dilution method; conditions: Staphylococcus aureus, 20 h; read-out: MIC; in short: as §2
Staphylococcus aureus [18] = experiment: Antimicrobial activity against Staphylococcus aureus 6 expressing inducible ermB after 20 hrs by agar dilution method; in short: as §2
Haemophilus influenzae [19] = experiment: Antimicrobial activity against drug-susceptible Haemophilus influenzae 4 after 20 hrs by agar dilution method; conditions: Haemophilus influenzae, 20 h; read-out: MIC; in short: as §1
Streptococcus pneumoniae [20] = experiment: Antimicrobial activity against Streptococcus pneumoniae 9 expressing mefA after 20 hrs by agar dilution method; conditions: Streptococcus pneumoniae, 20 h; read-out: MIC; in short: as §1
Haemophilus influenzae [21] = experiment: Antimicrobial activity against drug-susceptible Haemophilus influenzae 3 after 20 hrs by agar dilution method; conditions: Haemophilus influenzae, 20 h; read-out: MIC; in short: as §1
Streptococcus pneumoniae [22] = experiment: Antimicrobial activity against drug-susceptible Streptococcus pneumoniae 3 after 20 hrs by agar dilution method; conditions: Streptococcus pneumoniae, 20 h; read-out: MIC; in short: as §1
Haemophilus influenzae [23] = experiment: Antimicrobial activity against drug-susceptible Haemophilus influenzae 2 after 20 hrs by agar dilution method; conditions: Haemophilus influenzae, 20 h; read-out: MIC; in short: as §1
Staphylococcus aureus [24] = experiment: Antimicrobial activity against drug-susceptible Staphylococcus aureus 3 after 20 hrs by agar dilution method; conditions: Staphylococcus aureus, 20 h; read-out: MIC; in short: as §2
Streptococcus pyogenes [25] = experiment: Antimicrobial activity against Streptococcus pyogenes 3 expressing mefA after 20 hrs by agar dilution method; conditions: Streptococcus pyogenes, 20 h; read-out: MIC; in short: as §1

| MIC (Streptococcus pyogenes [1]) [µg/mL] | MIC (Moraxella catarrhalis [2]) [µg/mL] | MIC (Streptococcus pneumoniae [3]) [µg/mL] | MIC (Haemophilus influenzae [4]) [µg/mL] | MIC (Streptococcus pneumoniae [5]) [µg/mL] | MIC (Staphylococcus aureus [6]) [µg/mL] | MIC (Streptococcus pneumoniae [7]) [µg/mL] | MIC (Staphylococcus aureus [8]) [µg/mL] | MIC (Streptococcus pneumoniae [9]) [µg/mL] | MIC (Streptococcus pneumoniae [10]) [µg/mL] | MIC (Streptococcus pneumoniae [11]) [µg/mL] | MIC (Staphylococcus aureus [12]) [µg/mL] | MIC (Streptococcus pneumoniae [13]) [µg/mL] | MIC (Moraxella catarrhalis [14]) [µg/mL] | MIC (Streptococcus pyogenes [15]) [µg/mL] | MIC (Streptococcus pneumoniae [16]) [µg/mL] | MIC (Staphylococcus aureus [17]) [µg/mL] | MIC (Staphylococcus aureus [18]) [µg/mL] | MIC (Haemophilus influenzae [19]) [µg/mL] | MIC (Streptococcus pneumoniae [20]) [µg/mL] | other results | SMILES |
| --- | --- | --- | --- | --- | --- | --- | --- | --- | --- | --- | --- | --- | --- | --- | --- | --- | --- | --- | --- | --- | --- |
| 0.06 (≈ 0.0607 µM) | 2 (≈ 2.02 µM) | > 128 | 32 (≈ 32.4 µM) | > 128 | > 128 | 8 (≈ 8.1 µM) | 0.5 (≈ 0.506 µM) | > 128 | 0.06 (≈ 0.0607 µM) | 8 (≈ 8.1 µM) | 1 (≈ 1.01 µM) | 0.06 (≈ 0.0607 µM) | 2 (≈ 2.02 µM) | > 128 | 0.03 (≈ 0.0304 µM) | 0.5 (≈ 0.506 µM) | 0.5 (≈ 0.506 µM) | 16 (≈ 16.2 µM) | 0.06 (≈ 0.0607 µM) | MIC (Haemophilus influenzae [21]): 16 µg/mL (≈ 16.2 µM); MIC (Streptococcus pneumoniae [22]): 0.06 µg/mL (≈ 0.0607 µM); MIC (Haemophilus influenzae [23]): 4 µg/mL (≈ 4.05 µM); MIC (Staphylococcus aureus [24]): 0.25 µg/mL (≈ 0.253 µM); MIC (Streptococcus pyogenes [25]): 0.5 µg/mL (≈ 0.506 µM) | CCOC(=O)[C@H]1[C@H](C)O[C@@H](O[C@H]2[C@H](N(C)C)[C@@H](O)[C@H](O[C@H]3[C@@H](CC=O)C[C@@H](C)[C@@H](O)CN(C)CCC[C@H](CCCc4ccnc5ccccc45)OC(=O)C[C@@H](OC(=O)CC)[C@@H]3OC)O[C@@H]2C)C[C@@]1(C)O |
| 0.25 (≈ 0.254 µM) | 2 (≈ 2.03 µM) | 64 (≈ 65 µM) | 64 (≈ 65 µM) | 64 (≈ 65 µM) | > 128 | 2 (≈ 2.03 µM) | 1 (≈ 1.01 µM) | 64 (≈ 65 µM) | 0.06 (≈ 0.0609 µM) | 4 (≈ 4.06 µM) | 2 (≈ 2.03 µM) | 0.13 (≈ 0.132 µM) | 2 (≈ 2.03 µM) | 64 (≈ 65 µM) | 0.06 (≈ 0.0609 µM) | 0.5 (≈ 0.507 µM) | 1 (≈ 1.01 µM) | 16 (≈ 16.2 µM) | 0.06 (≈ 0.0609 µM) | MIC (Haemophilus influenzae [21]): 16 µg/mL (≈ 16.2 µM); MIC (Streptococcus pneumoniae [22]): 0.06 µg/mL (≈ 0.0609 µM); MIC (Haemophilus influenzae [23]): 16 µg/mL (≈ 16.2 µM); MIC (Staphylococcus aureus [24]): 0.5 µg/mL (≈ 0.507 µM); MIC (Streptococcus pyogenes [25]): 1 µg/mL (≈ 1.01 µM) | CCOC(=O)[C@H]1[C@H](C)O[C@@H](O[C@H]2[C@H](N(C)C)[C@@H](O)[C@H](O[C@H]3[C@@H](CC=O)C[C@@H](C)[C@@H](O)CN(C)CCC[C@H](C/C=C/c4cccc5ccccc45)OC(=O)C[C@@H](OC(=O)CC)[C@@H]3OC)O[C@@H]2C)C[C@@]1(C)O |
| 0.13 (≈ 0.139 µM) | 1 (≈ 1.07 µM) | > 128 | 64 (≈ 68.4 µM) | > 128 | > 128 | 4 (≈ 4.28 µM) | 0.5 (≈ 0.535 µM) | 128 (≈ 137 µM) | 0.06 (≈ 0.0642 µM) | 2 (≈ 2.14 µM) | 1 (≈ 1.07 µM) | 0.06 (≈ 0.0642 µM) | 1 (≈ 1.07 µM) | > 128 | 0.03 (≈ 0.0321 µM) | 0.25 (≈ 0.267 µM) | 0.5 (≈ 0.535 µM) | 8 (≈ 8.55 µM) | 0.06 (≈ 0.0642 µM) | MIC (Haemophilus influenzae [21]): 16 µg/mL (≈ 17.1 µM); MIC (Streptococcus pneumoniae [22]): 0.06 µg/mL (≈ 0.0642 µM); MIC (Haemophilus influenzae [23]): 8 µg/mL (≈ 8.55 µM); MIC (Staphylococcus aureus [24]): 0.25 µg/mL (≈ 0.267 µM); MIC (Streptococcus pyogenes [25]): 0.5 µg/mL (≈ 0.535 µM) | CCOC(=O)[C@H]1[C@H](C)O[C@@H](O[C@H]2[C@H](N(C)C)[C@@H](O)[C@H](O[C@H]3[C@@H](CC=O)C[C@@H](C)[C@@H](O)CN(C)CCC[C@H](C/C=C/c4ccccc4)OC(=O)C[C@@H](OC(=O)CC)[C@@H]3OC)O[C@@H]2C)C[C@@]1(C)O |
| 0.25 (≈ 0.253 µM) | 4 (≈ 4.06 µM) | > 128 | 64 (≈ 64.9 µM) | > 128 | > 128 | 32 (≈ 32.4 µM) | 0.5 (≈ 0.507 µM) | > 128 | 0.13 (≈ 0.132 µM) | 32 (≈ 32.4 µM) | 1 (≈ 1.01 µM) | 0.13 (≈ 0.132 µM) | 2 (≈ 2.03 µM) | > 128 | 0.13 (≈ 0.132 µM) | 0.25 (≈ 0.253 µM) | 0.5 (≈ 0.507 µM) | 16 (≈ 16.2 µM) | 0.13 (≈ 0.132 µM) | MIC (Haemophilus influenzae [21]): 16 µg/mL (≈ 16.2 µM); MIC (Streptococcus pneumoniae [22]): 0.06 µg/mL (≈ 0.0608 µM); MIC (Haemophilus influenzae [23]): 8 µg/mL (≈ 8.11 µM); MIC (Staphylococcus aureus [24]): 0.25 µg/mL (≈ 0.253 µM); MIC (Streptococcus pyogenes [25]): 0.5 µg/mL (≈ 0.507 µM) | CCOC(=O)[C@H]1[C@H](C)O[C@@H](O[C@H]2[C@H](N(C)C)[C@@H](O)[C@H](O[C@H]3[C@@H](CC=O)C[C@@H](C)[C@@H](O)CN(C)CCC[C@@H](C/C=C/c4ccnc5ccccc45)OC(=O)C[C@@H](OC(=O)CC)[C@@H]3OC)O[C@@H]2C)C[C@@]1(C)O |
